Measurements from ChEMBL document CHEMBL1772997 (J Med Chem, 2011).
Calls of active or inactive are those of the source. The calls are words filed in the database; no cut-off is given here.

Legend:
[1] = molecular target: T1, Melatonin receptor type 1A (Homo sapiens, UniProt P48039); test: Displacement of [125I]-2-iodomelatonin from human MT1 receptor expressed on CHO cells by microscintillation counting; assay type: cell-based
Homo sapiens = species: Homo sapiens; test: Selectivity ratio, ratio of Ki for human MT1 receptor over Ki for human MT2 receptor
[2] = molecular target: T2, Melatonin receptor type 1B (Homo sapiens, UniProt P49286); test: Displacement of [125I]-2-iodomelatonin from human MT2 receptor expressed on CHO cells microscintillation counting; assay type: cell-based
T2 sequence (P49286 whole entry): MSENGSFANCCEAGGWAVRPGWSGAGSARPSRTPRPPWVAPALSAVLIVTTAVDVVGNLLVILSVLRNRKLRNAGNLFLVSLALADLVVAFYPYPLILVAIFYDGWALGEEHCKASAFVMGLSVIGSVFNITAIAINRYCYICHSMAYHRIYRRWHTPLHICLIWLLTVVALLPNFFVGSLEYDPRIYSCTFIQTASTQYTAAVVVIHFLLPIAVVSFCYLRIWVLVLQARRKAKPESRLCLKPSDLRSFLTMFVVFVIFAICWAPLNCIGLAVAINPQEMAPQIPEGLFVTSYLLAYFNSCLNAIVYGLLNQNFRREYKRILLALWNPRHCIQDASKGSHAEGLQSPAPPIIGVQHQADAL

[3] = molecular target: T2, Melatonin receptor type 1B; test: Agonist activity at human MT2 receptor expressed in CHO cells assessed as inhibition of forskolin-induced cAMP accumulation after 30 mins by EnVision Multilabel Plate Readers; assay type: functional, cell-based
Mus musculus [4] = test: Chronobiotic activity in ICR mouse assessed as reentrainment for 8 hrs advance of dark phase at 3 mg/kg, ip administered 1 hr before dark period once daily for 3 days by running-wheel activity assay; assay type: functional, organism-based; design: dose 3 mg/kg
Summary of the method: (§1)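 Male ICR mice (6 weeks old), housed individually with running wheels under 12/12 light/dark, habituated at least 2 weeks; dark phase then advanced 8 h and kept 14 days. Dosed ip once daily 1 h before dark from shift day, suspended in 0.5% methylcellulose saline, 10 mL/kg. Days to reentrainment: onset advanced >7 h for ≥3 consecutive days, else scored 14 days.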

[5] = molecular target: T3, Melatonin receptor type 1B (Homo sapiens) (UniProt P49286); test: Agonist activity at human MT2 receptor expressed in CHO cells assessed as inhibition of forskolin-induced cAMP accumulation after 30 mins by EnVision Multilabel Plate Readers relative to control; assay type: functional, cell-based
T3 sequence (whole entry): T2 sequence (P49286 whole entry)
Summary of the method: (§2)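 Stable CHO line expressing human MT2, suspended in modified HBSS with 5 mM HEPES pH 7.4, 0.1% BSA, 100 μM IBMX and 100 μM Ro20-1724; 6 × 10⁴ cells/well. Compound added, then forskolin (final 2 μM), 30 min at room temperature; AlphaScreen cAMP read after 12 h in dark.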

[6] = molecular target: T3, Melatonin receptor type 1B (Homo sapiens); test: Ratio of compound Ki to melatonin Ki for human MT2 receptor expressed on CHO cells by radioligand displacement assay; assay type: cell-based
Summary of the method: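 Membranes from CHO cells stably expressing human MT1 or MT2, in 50 mM Tris-HCl pH 7.7. Incubated with 2-[¹²⁵I]iodomelatonin, 40 pM for MT1 or 80 pM for MT2, 150 min at 25 °C. […] IC50 by three-parameter fit, Ki by Cheng–Prusoff using Kd 33.9 pM for MT1 and 72.6 pM for MT2.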

Mus musculus [7] = test: Chronobiotic activity in ICR mouse assessed as reentrainment for 8 hrs advance of dark phase at 30 mg/kg, ip administered 1 hr before dark period once daily for 3 days by running-wheel activity assay; assay type: functional, organism-based; design: dose 30 mg/kg; summary of the method: as §1
[8] = molecular target: T1, Melatonin receptor type 1A; test: Agonist activity at human MT1 receptor expressed in CHO cells assessed as inhibition of forskolin-induced cAMP accumulation after 30 mins by EnVision Multilabel Plate Readers; assay type: functional, cell-based
[9] = molecular target: T3, Melatonin receptor type 1B (Homo sapiens); test: Partial agonist activity at human MT2 receptor expressed in CHO cells assessed as inhibition of forskolin-induced cAMP accumulation after 30 mins by EnVision Multilabel Plate Readers relative to control; assay type: functional, cell-based; summary of the method: as §2

T1 sequence (P48039 whole entry): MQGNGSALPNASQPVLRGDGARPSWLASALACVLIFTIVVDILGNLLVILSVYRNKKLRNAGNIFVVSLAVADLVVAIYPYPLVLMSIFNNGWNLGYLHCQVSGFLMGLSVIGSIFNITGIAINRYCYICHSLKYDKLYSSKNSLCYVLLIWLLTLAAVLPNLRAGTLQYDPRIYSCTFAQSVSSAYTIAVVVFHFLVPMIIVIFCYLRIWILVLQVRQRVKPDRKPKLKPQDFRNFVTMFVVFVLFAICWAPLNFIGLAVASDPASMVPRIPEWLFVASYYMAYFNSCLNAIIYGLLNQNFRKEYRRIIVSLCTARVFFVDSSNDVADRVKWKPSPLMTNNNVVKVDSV

Ki [1] [nM] | Ratio Ki (Homo sapiens) | Ki [2] [nM] | EC50 [3] [nM] | Emax [5] [%] | Ratio Ki [6] | EC50 [8] [nM] | Emax [9] [%] | SMILES | Activity (Mus musculus [4]) | Activity (Mus musculus [7])
0.057 | 6.3 | 0.009 | – | – | – | – | – | COc1cccc(C2=C(CCNC(C)=O)c3c(ccc4c3CCO4)C2)c1 | – | –
1.3 | 220 | 0.006 | – | – | – | – | – | CC(=O)NCCC1=C(c2csc3ccccc23)Cc2ccc3c(c21)CCO3 | – | –
0.032 | 3.1 | 0.01 | – | – | – | – | – | CC(C)C1=C(CCNC(=O)C(F)(F)F)c2c(ccc3c2CCO3)C1 | – | –
0.069 | 2.1 | 0.034 | – | – | – | – | – | CC(=O)NCCC1=C(c2cccnc2)Cc2ccc3c(c21)CCO3 | – | –
1.4 | 1.8 | 0.77 | – | – | – | – | – | CC(=O)NCCC1=C(c2ccc(C(C)(C)C)cc2)Cc2ccc3c(c21)CCO3 | – | –
9.2 | 799 | 0.012 | 1.32 | 99 | 18 | 4.47 | – | CC(=O)NCCC1=C(CC2CCCCC2)Cc2ccc3c(c21)CCO3 | Active | Active
0.013 | 1.3 | 0.011 | – | – | – | – | – | CCC(=O)NCCC1=C(C(C)C)Cc2ccc3c(c21)CCO3 | – | –
0.024 | 1.3 | 0.018 | – | – | – | – | – | CC(=O)NCCC1=C(C(C)C)Cc2ccc3c(c21)CCO3 | – | –
1.1 | 13 | 0.084 | – | – | – | – | – | CCNC(=O)NCCC1=C(C(C)C)Cc2ccc3c(c21)CCO3 | – | –
> 100 | > 292 | 0.34 | – | – | – | – | – | CC(=O)NCCC1=C(c2ccccc2OC(C)C)Cc2ccc3c(c21)CCO3 | – | –
2.7 | 316 | 0.0085 | – | 61.7 | – | 0.513 | – | CC(=O)NCCC1=C(Cc2ccccc2)Cc2ccc3c(c21)CCO3 | – | –
0.0065 | 0.68 | 0.0096 | – | – | – | – | – | CC(=O)NCCC1=C(c2ccoc2)Cc2ccc3c(c21)CCO3 | – | –
0.11 | 3.2 | 0.035 | – | – | – | – | – | CC(C)C1=C(CCNC(=O)C2CC2)c2c(ccc3c2CCO3)C1 | – | –
3 | 81 | 0.037 | – | – | – | – | – | COc1ccc(C2=C(CCNC(C)=O)c3c(ccc4c3CCO4)C2)cc1 | – | –
0.045 | 2.1 | 0.022 | – | – | 10 | – | – | CC(=O)NCCC1=CCc2ccc3c(c21)CCO3 | – | –
13 | 1200 | 0.011 | – | – | 19 | 3.02 | 72.8 | CC(=O)NCCC1=C(c2cccc(C(C)C)c2)Cc2ccc3c(c21)CCO3 | – | –
0.88 | 132 | 0.0067 | – | – | – | – | – | CC(=O)NCCC1=C(Cc2ccsc2)Cc2ccc3c(c21)CCO3 | – | –
1.1 | 53 | 0.02 | – | – | – | – | – | COc1ccccc1C1=C(CCNC(C)=O)c2c(ccc3c2CCO3)C1 | – | –
0.0087 | 0.61 | 0.014 | – | – | – | – | – | CC(=O)NCCC1=C(Br)Cc2ccc3c(c21)CCO3 | – | –
